Assay results from ChEMBL document CHEMBL1629539, “Configuration of the 5'-methyl group modulates the biophysical and biological properties of locked nucleic acid (LNA) oligonucleotides” (J Med Chem, 2010).
Calls of active or inactive are those of the source. The calls are words filed in the database; no cut-off is given here.

Experiments:
Mus musculus [1] = test: Reduction in PTEN mRNA expression in BALB/c mouse liver at 12 mg/kg, ip administered as single dose measured 72 hrs post dose; format: functional
How it was run: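 Single ip injection at 12 or 60 mg/kg of phosphorothioate gapmer (14-base deoxy gap, two modified nucleotides per wing) against PTEN in Balb-c mice, n = 4/group. After sacrifice, liver PTEN mRNA reported as % down-regulation versus saline controls, and plasma ALT (IU/L) measured as the liver toxicity read-out.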

[2] = test system: snake venom phosphodiesterase; test: Chemical stability in presence of snake venom phosphodiesterase assessed as half life; format: physicochemical
Mus musculus [3] = test: Reduction in PTEN mRNA expression in BALB/c mouse liver at 46 mg/kg, ip measured 72 hrs post dose by Rt-PCR; format: functional, organism-based; design: dose 46 mg/kg
How it was run: (§1)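 Balb-c mice, 4 per group, one ip dose at 23 or 46 mg/kg of 14-mer fully phosphorothioate gapmer ASO targeting PTEN. Sacrifice 72 h after dosing. Liver PTEN mRNA quantified by quantitative RT-PCR, expressed as % down-regulation versus saline-treated animals. Plasma ALT (IU/L) measured after sacrifice.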

Mus musculus [4] = test: Toxicity in BALB/c mouse assessed as increase in spleen weight at 4.5 mg/kg, ip administered twice weekly for 3 weeks measured after 72 hrs post last dose; format: organism-based; design: dose 4.5 mg/kg, route intraperitoneal; conditions: in vivo
How it was run: (§2)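 Balb-c mice (n = 4/group) dosed ip twice a week for 3 weeks at 0.5, 1.5, 4.5 and 15 mg/kg of PTEN-targeting 14-mer phosphorothioate gapmer. Sacrifice 72 h after last dose. Liver PTEN mRNA by quantitative RT-PCR as % versus saline, with ED50 derived from dose-response. Plasma ALT (IU/L) recorded. Spleen weight given as fold increase over saline group.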

Mus musculus [5] = test: Hepatoprotective activity in BALB/c mouse assessed as reduction of plasma alanine amino transferase levels at 15 mg/kg, ip administered twice weekly for 3 weeks measured after 72 hrs post last dose; format: functional, organism-based; design: dose 15 mg/kg; how it was run: as §2
Mus musculus [6] = test: Reduction in PTEN mRNA expression in ip dosed BALB/c mouse liver administered twice weekly for 3 weeks measured after 72 hrs post last dose; format: functional; how it was run: as §2
Mus musculus [7] = test: Hepatoprotective activity in BALB/c mouse assessed as at 23 mg/kg, ip assessed as reduction of plasma alanine amino transferase levels after 72 hrs post dose; format: functional, organism-based; design: dose 23 mg/kg; how it was run: as §1
Mus musculus [8] = test: Hepatoprotective activity in BALB/c mouse assessed as at 46 mg/kg, ip assessed as reduction of plasma alanine amino transferase levels after 72 hrs post dose; format: functional, organism-based; design: dose 46 mg/kg; how it was run: as §1
Mus musculus [9] = test: Reduction in PTEN mRNA expression in BALB/c mouse liver at 23 mg/kg, ip measured 72 hrs post dose by Rt-PCR; format: functional, organism-based; design: dose 23 mg/kg; how it was run: as §1
Mus musculus [10] = test: Toxicity in BALB/c mouse assessed as increase in spleen weight at 1.5 mg/kg, ip administered twice weekly for 3 weeks measured after 72 hrs post last dose; format: organism-based; design: dose 1.5 mg/kg, route intraperitoneal; conditions: in vivo; how it was run: as §2
Mus musculus [11] = test: Hepatotoxicity in BALB/c mouse liver at 60 mg/kg, ip administered as single dose measured 72 hrs post dose

Cc1cn([C@@H]2O[C@@]3(COP(O)(=S)O[C@H]4[C@H]5OC[C@]4(COP(O)(=S)O[C@H]4[C@H]6OC[C@]4(COP(O)(=S)O[C@H]4[C@H]7OC[C@]4(COP(O)(=S)O[C@H]4[C@H]8OC[C@]4(COP(O)(=S)O[C@H]4[C@H]9OC[C@]4(COP(O)(=S)O[C@H]4[C@H]%10OC[C@]4(COP(O)(=S)O[C@H]4[C@H]%11OC[C@]4(COP(O)(=S)O[C@H]4[C@H]%12OC[C@]4(COP(O)(=S)O[C@H]4[C@H]%13OC[C@]4([C@H](C)O)O[C@H]%13n4ccc(N)nc4=O)O[C@H]%12n4ccc(=O)[nH]c4=O)O[C@H]%11n4cnc%11c(=O)[nH]c(N)nc%114)O[C@H]%10n4ccc(N)nc4=O)O[C@H]9n4cc(C)c(=O)[nH]c4=O)O[C@H]8n4cnc8ncnc(N)c84)O[C@H]7[n+]4c[nH]c7nc(N)[nH]c(=O)c74)O[C@H]6n4ccc(N)nc4=O)O[C@H]5n4ccc(N)nc4=O)CO[C@@H]2[C@@H]3OP(O)(=S)OC[C@@]23CO[C@@H]([C@H](n4ccc(N)nc4=O)O2)[C@@H]3OP(O)(=S)OC[C@@]23CO[C@@H]([C@H](n4cc(C)c(=O)[nH]c4=O)O2)[C@@H]3OP(O)(=S)OC[C@@]23CO[C@@H]([C@H]([n+]4c[nH]c5nc(N)[nH]c(=O)c54)O2)[C@@H]3OP(O)(=S)OC[C@@]23CO[C@@H]([C@H]([n+]4c[nH]c5nc(N)[nH]c(=O)c54)O2)[C@@H]3OP(O)(=S)OC[C@@]23CO[C@@H]([C@H](n4cnc5ncnc(N)c54)O2)[C@@H]3OP(O)(=S)OC[C@@]23CO[C@@H]([C@H](n4cc(C)c(=O)[nH]c4=O)O2)[C@@H]3OP(O)(=S)OC[C@@]23CO[C@@H]([C@H](n4ccc(=O)[nH]c4=O)O2)[C@@H]3OP(O)(=S)OC[C@@]23CO[C@@H]([C@H](n4ccc(=O)[nH]c4=O)O2)[C@@H]3O)c(=O)[nH]c1=O (stereo not given in full)
inhibition (Mus musculus [1]): Active

Cc1cn([C@H]2C[C@H](OP(=O)(O)OC[C@H]3O[C@@H](n4cc(C)c(=O)[nH]c4=O)C[C@@H]3OP(=O)(O)OC[C@H]3O[C@@H](n4cc(C)c(=O)[nH]c4=O)C[C@@H]3OP(=O)(O)OC[C@H]3O[C@@H](n4cc(C)c(=O)[nH]c4=O)C[C@@H]3OP(=O)(O)OC[C@H]3O[C@@H](n4cc(C)c(=O)[nH]c4=O)C[C@@H]3OP(=O)(O)OC[C@H]3O[C@@H](n4cc(C)c(=O)[nH]c4=O)C[C@@H]3OP(=O)(O)OC[C@H]3O[C@@H](n4cc(C)c(=O)[nH]c4=O)C[C@@H]3OP(=O)(O)OC[C@H]3O[C@@H](n4cc(C)c(=O)[nH]c4=O)C[C@@H]3OP(=O)(O)OC[C@H]3O[C@@H](n4cc(C)c(=O)[nH]c4=O)C[C@@H]3OP(=O)(O)OC[C@H]3O[C@@H](n4cc(C)c(=O)[nH]c4=O)C[C@@H]3OP(=O)(O)OC[C@@]34CO[C@@H]([C@H](n5ccc(=O)[nH]c5=O)O3)[C@@H]4OP(=O)(O)O[C@H](C)[C@@]34CO[C@@H]([C@H](n5ccc(=O)[nH]c5=O)O3)[C@@H]4O)[C@@H](CO)O2)c(=O)[nH]c1=O
half-life [2]: 210 min

Cc1cn([C@H]2C[C@H](OP(=O)(O)OC[C@H]3O[C@@H](n4cc(C)c(=O)[nH]c4=O)C[C@@H]3OP(=O)(O)OC[C@H]3O[C@@H](n4cc(C)c(=O)[nH]c4=O)C[C@@H]3OP(=O)(O)OC[C@H]3O[C@@H](n4cc(C)c(=O)[nH]c4=O)C[C@@H]3OP(=O)(O)OC[C@H]3O[C@@H](n4cc(C)c(=O)[nH]c4=O)C[C@@H]3OP(=O)(O)OC[C@H]3O[C@@H](n4cc(C)c(=O)[nH]c4=O)C[C@@H]3OP(=O)(O)OC[C@H]3O[C@@H](n4cc(C)c(=O)[nH]c4=O)C[C@@H]3OP(=O)(O)OC[C@H]3O[C@@H](n4cc(C)c(=O)[nH]c4=O)C[C@@H]3OP(=O)(O)OC[C@H]3O[C@@H](n4cc(C)c(=O)[nH]c4=O)C[C@@H]3OP(=O)(O)OC[C@H]3O[C@@H](n4cc(C)c(=O)[nH]c4=O)C[C@@H]3OP(=O)(O)OC[C@@]34CO[C@@H]([C@H](n5ccc(=O)[nH]c5=O)O3)[C@@H]4OP(=O)(O)O[C@@H](C)[C@@]34CO[C@@H]([C@H](n5ccc(=O)[nH]c5=O)O3)[C@@H]4O)[C@@H](CO)O2)c(=O)[nH]c1=O
half-life [2]: 486 min

Cc1cn([C@H]2CC(OP(=O)(O)OC[C@H]3O[C@@H](n4cc(C)c(=O)[nH]c4=O)C[C@@H]3OP(=O)(O)OC[C@H]3O[C@@H](n4cc(C)c(=O)[nH]c4=O)C[C@@H]3OP(=O)(O)OC[C@H]3O[C@@H](n4cc(C)c(=O)[nH]c4=O)C[C@@H]3OP(=O)(O)OC[C@H]3O[C@@H](n4cc(C)c(=O)[nH]c4=O)C[C@@H]3OP(=O)(O)OC[C@H]3O[C@@H](n4cc(C)c(=O)[nH]c4=O)C[C@@H]3OP(=O)(O)OC[C@H]3O[C@@H](n4cc(C)c(=O)[nH]c4=O)C[C@@H]3OP(=O)(O)OC[C@H]3O[C@@H](n4cc(C)c(=O)[nH]c4=O)C[C@@H]3OP(=O)(O)OC[C@H]3O[C@@H](n4cc(C)c(=O)[nH]c4=O)C[C@@H]3OP(=O)(O)OC[C@H]3O[C@@H](n4cc(C)c(=O)[nH]c4=O)C[C@@H]3OP(=O)(O)OC[C@@]34CO[C@@H]([C@H](n5ccc(=O)[nH]c5=O)O3)[C@@H]4OP(=O)(O)OC[C@@]34CO[C@@H]([C@H](n5ccc(=O)[nH]c5=O)O3)[C@@H]4O)[C@@H](CO)O2)c(=O)[nH]c1=O (stereo not given in full)
half-life [2]: 2.6 min

Cc1cn([C@@H]2O[C@@]3(COP(O)(=S)O[C@H]4[C@H]5OC[C@]4(COP(O)(=S)O[C@H]4[C@H]6OC[C@]4(COP(O)(=S)O[C@H]4[C@H]7OC[C@]4(COP(O)(=S)O[C@H]4[C@H]8OC[C@]4(COP(O)(=S)O[C@H]4[C@H]9OC[C@]4(COP(O)(=S)O[C@H]4[C@H]%10OC[C@]4(COP(O)(=S)O[C@H]4[C@H]%11OC[C@]4([C@H](C)O)O[C@H]%11n4ccc(=O)[nH]c4=O)O[C@H]%10n4ccc(N)nc4=O)O[C@H]9n4cnc9c(N)ncnc94)O[C@H]8n4cc(C)c(=O)[nH]c4=O)O[C@H]7n4cnc7nc(N)[nH]c(=O)c74)O[C@H]6n4cnc6nc(N)[nH]c(=O)c64)O[C@H]5N4CCC(N)=NC4=O)CO[C@@H]2[C@@H]3OP(O)(=S)OC[C@@]23CO[C@@H]([C@H](n4cnc5nc(N)[nH]c(=O)c54)O2)[C@@H]3OP(O)(=S)OC[C@@]23CO[C@@H]([C@H](n4ccc(N)nc4=O)O2)[C@@H]3OP(O)(=S)OC[C@@]23CO[C@@H]([C@H](n4cnc5c(N)ncnc54)O2)[C@@H]3OP(O)(=S)OC[C@@]23CO[C@@H]([C@H](n4cnc5nc(N)[nH]c(=O)c54)O2)[C@@H]3OP(O)(=S)OC[C@@]23CO[C@@H]([C@H](n4ccc(N)nc4=O)O2)[C@@H]3OP(O)(=S)OC[C@@]23CO[C@@H]([C@H](n4ccc(=O)[nH]c4=O)O2)[C@@H]3O)c(=O)[nH]c1=O (stereo not given in full)
inhibition (Mus musculus [3]): Active
Activity (Mus musculus [4]): Non-toxic
Activity (Mus musculus [5]): Active
ED50 (Mus musculus [6]): 6 mg/kg
inhibition (Mus musculus [6]): Dose-dependent effect
Activity (Mus musculus [7]): Active
Activity (Mus musculus [8]): Active
inhibition (Mus musculus [9]): inactive
Activity (Mus musculus [10]): Non-toxic

Cc1cn([C@@H]2O[C@@]3(CO)CO[C@@H]2[C@@H]3OP(O)(=S)OC[C@@]23CO[C@@H]([C@H](n4cc(C)c(=O)[nH]c4=O)O2)[C@@H]3OP(O)(=S)OC[C@@]23CO[C@@H]([C@H](n4cnc5c(=O)[nH]c(N)nc54)O2)[C@@H]3OP(O)(=S)OC[C@@]23CO[C@@H]([C@H](n4ccc(N)nc4=O)O2)[C@@H]3OP(O)(=S)OC[C@@]23CO[C@@H]([C@H](n4cc(C)c(=O)[nH]c4=O)O2)[C@@H]3OP(O)(=S)OC[C@@]23CO[C@@H]([C@H](n4cnc5ncnc(N)c54)O2)[C@@H]3OP(O)(=S)OC[C@@]23CO[C@@H]([C@H]([n+]4c[nH]c5nc(N)[nH]c(=O)c54)O2)[C@@H]3OP(O)(=S)OC[C@@]23CO[C@@H]([C@H](n4ccc(N)nc4=O)O2)[C@@H]3OP(O)(=S)OC[C@@]23CO[C@@H]([C@H](n4ccc(N)nc4=O)O2)[C@@H]3OP(O)(=S)OC[C@@]23CO[C@@H]([C@H](n4cc(C)c(=O)[nH]c4=O)O2)[C@@H]3OP(O)(=S)OC[C@@]23CO[C@@H]([C@H](n4ccc(N)nc4=O)O2)[C@@H]3OP(O)(=S)OC[C@@]23CO[C@@H]([C@H](n4cc(C)c(=O)[nH]c4=O)O2)[C@@H]3OP(O)(=S)OC[C@@]23CO[C@@H]([C@H]([n+]4c[nH]c5nc(N)[nH]c(=O)c54)O2)[C@@H]3OP(O)(=S)OC[C@@]23CO[C@@H]([C@H]([n+]4c[nH]c5nc(N)[nH]c(=O)c54)O2)[C@@H]3OP(O)(=S)OC[C@@]23CO[C@@H]([C@H](n4cnc5ncnc(N)c54)O2)[C@@H]3OP(O)(=S)OC[C@@]23CO[C@@H]([C@H](n4cc(C)c(=O)[nH]c4=O)O2)[C@@H]3OP(O)(=S)OC[C@@]23CO[C@@H]([C@H](n4cc(C)c(=O)[nH]c4=O)O2)[C@@H]3OP(O)(=S)OC[C@@]23CO[C@@H]([C@H](n4cc(C)c(=O)[nH]c4=O)O2)[C@@H]3O)c(=O)nc1N (stereo not given in full)
Activity (Mus musculus [11]): Toxic
inhibition in vivo at 12 mg/kg (Mus musculus [1]; route intraperitoneal): 90%
